The text below walks through data of ChEMBL document CHEMBL1124947, “Cationic antiprotozoal drugs. Trypanocidal activity of 2-(4'-formylphenyl)imidazo[1,2-a]pyridinium guanylhydrazones and related derivatives of quaternary heteroaromatic compounds” (J Med Chem, 1990).

Format in all cases: functional
Experiment [1] concerns Mus musculus. In words: Trypanocidal Activity at I.C.E. value 0.63 when administered perorally.
The test system of experiment [2] is Mus musculus. Kind of experiment: Trypanocidal Activity at I.C.E. value 0.94 when administered subcutaneously. Put shortly:
(§1)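 Mice, in groups of five per dose, were given a standard inoculum of blood-stage T. rhodesiense that is lethal to all untreated controls, then dosed subcutaneously. Usually 11 dose levels were used (2^n × 0.42 mg/kg).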

Experiment [3] concerns Trypanosoma brucei rhodesiense. Kind of experiment: In Vitro measurement of inhibition of Leucine uptake in cell culture of Trypanosoma rhodesiense. The conditions noted are these: read-out: ID50 (the source's name). The gist of the method:
(§2)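 Trypanosomes harvested from infected rats, cultured 3 h with several concentrations of drug, usually 0.1–100 µg/mL. Radiolabeled L-leucine uptake measured. ID50 is the concentration in µg/mL giving 50% inhibition of incorporation.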

Experiment [4] deals with Trypanosoma brucei rhodesiense. Kind of experiment: In Vitro measurement of inhibition of thymidine uptake in cell culture of Trypanosoma rhodesiense. The conditions noted are these: read-out: ID50 (the source's name). Put shortly:
(§3)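 Parasites harvested from infected rats and incubated 3 h across a drug concentration series, usually 0.1–100 µg/mL. Incorporation of radiolabeled thymidine measured. ID50 is the concentration (µg/mL) producing 50% inhibition.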

Experiment [5] has as its system Mus musculus. In words: Trypanocidal Activity at I.C.E. value 0.57 when administered subcutaneously. Put shortly: as §1
For experiment [6], the system named is Mus musculus. In words: Trypanocidal Activity at I.C.E. value 0.56 when administered perorally.
The test system of experiment [7] is Trypanosoma brucei rhodesiense. In words: In Vitro measurement of inhibition of leucine uptake in cell culture of Trypanosoma rhodesiense. The conditions noted are these: read-out: ID50 (the source's name). The gist of the method:
as §2

For experiment [8], the system named is Mus musculus. In words: Trypanocidal Activity at I.C.E. value 0.45 when administered subcutaneously. Put shortly: (§4)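 Blood-stage T. rhodesiense infection came from a standard inoculum lethal to all untreated mice. Drug was given by subcutaneous injection to groups of five mice. Survival beyond 30 days counted as cure. […] Sub-curative doses scored 0, and data were normalized at each dose.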

Experiment [9] relates to Trypanosoma brucei rhodesiense. In words: In Vitro measurement of inhibition of thymidine uptake in cell culture of Trypanosoma rhodesiense. The conditions noted are these: read-out: ID50 (the source's name). Put shortly:
as §3

The test system of experiment [10] is Mus musculus. In words: Trypanocidal Activity at I.C.E. value 0.42 when administered perorally.
In experiment [11] the test system is Mus musculus. In words: Trypanocidal Activity at I.C.E. value 0.80 when administered subcutaneously. Put shortly: as §1
Experiment [12] has as its system Mus musculus. Kind of experiment: Trypanocidal Activity at I.C.E. value 0.66 when administered subcutaneously. The gist of the method:
as §1

Experiment [13] has as its system Mus musculus. In words: Trypanocidal Activity at I.C.E. value 0.49 when administered perorally.
The subject of experiment [14] is Mus musculus. In words: Trypanocidal Activity at I.C.E. value 0.74 when administered subcutaneously. The gist of the method: as §1
For experiment [15], the system named is Mus musculus. In words: Trypanocidal Activity at I.C.E. value 0.15 when administered perorally.
In experiment [16] the test system is Mus musculus. In words: Trypanocidal Activity at I.C.E. value 0.30 when administered subcutaneously. Put shortly: as §4
In experiment [17] the test system is Mus musculus. Kind of experiment: Trypanocidal Activity at I.C.E. value 0.55 when administered subcutaneously. Put shortly: as §1
For experiment [18], the system named is Mus musculus. Kind of experiment: Trypanocidal Activity at I.C.E. value 0.47 when administered subcutaneously. Put shortly: as §4
Experiment [19] concerns Mus musculus. Kind of experiment: Trypanocidal Activity at I.C.E. value 0.4 when administered perorally.
In experiment [20] the test system is Mus musculus. Kind of experiment: Trypanocidal Activity at I.C.E. value 0.61 when administered subcutaneously. The gist of the method:
as §1

Experiment [21] has as its system Trypanosoma brucei rhodesiense. Kind of experiment: In Vitro measurement of inhibition of leucine uptake in cell culture of Trypanosoma rhodesiense. The conditions noted are these: read-out: ID50 (the source's name). Put shortly:
as §2

Experiment [22] has as its system Mus musculus. Kind of experiment: Trypanocidal Activity at I.C.E. value 0.35 when administered subcutaneously. The gist of the method:
as §4

For experiment [23], the system named is Mus musculus. Kind of experiment: Trypanocidal Activity at I.C.E. value 0.59 when administered subcutaneously. The gist of the method: as §1
The subject of experiment [24] is Mus musculus. Kind of experiment: Trypanocidal Activity at I.C.E. value 0.23 when administered perorally.
Experiment [25] deals with Mus musculus. In words: Trypanocidal Activity at I.C.E. value 0.31 when administered perorally.
Experiment [26] relates to Mus musculus. In words: Trypanocidal Activity at I.C.E. value 0.50 when administered perorally.
Experiment [27] has as its system Mus musculus. Kind of experiment: Trypanocidal Activity at I.C.E. value 0.39 when administered subcutaneously. The gist of the method:
as §4

Molecules are shown by their SMILES.

For the molecule `C[n+]1c(-c2ccc(/C=C/C=N/NC(=N)N)cc2)cn2ccccc21.Cc1ccc(S(=O)(=O)O)cc1.Cc1ccc(S(=O)(=O)[O-])cc1`, the CD50 in the experiment with Mus musculus [1] was determined as 6.6 mg/kg; in the experiment with Mus musculus [2] it was 0.06 mg/kg.
For `Br.C[n+]1c(-c2ccc(/C=N/NC3=NCCN3)cc2)cn2ccccc21.[Br-]`, the results for the IC50 in [3] and in experiment [4] were 0.9 µg/mL and 0.8 µg/mL, respectively. Further, the CD50 in the experiment with Mus musculus [5] amounted to 0.8 mg/kg; in the experiment on Mus musculus [6], 13 mg/kg.
As to `C[n+]1cccc(COc2ccc(/C=N/NC(=N)N)cc2)c1.Cc1ccc(S(=O)(=O)O)cc1.Cc1ccc(S(=O)(=O)[O-])cc1`, the results for the IC50 in experiment [7] and in experiment [9] were > 10 µg/mL and 1.8 µg/mL, respectively. Besides, the CD50 was found to be 0.8 mg/kg in the experiment on Mus musculus [8] and 26 mg/kg in the experiment on Mus musculus [10].
In the case of `Br.CC/N=C(\NCC)N/N=C/c1ccc(/C=C/c2cn3ccccc3[n+]2C)cc1.[Br-]`, in the experiment with Mus musculus [11], the CD50 was 0.4 mg/kg.
Consider `Br.CCNC(=N)N/N=C/c1ccc(/C=C/c2cn3ccccc3[n+]2C)cc1.[Br-]`, for which, in the experiment with Mus musculus [12], the CD50 was determined as 0.1 mg/kg.
As to `Br.Cc1cccc2n1cc(COc1ccc(/C=N/NC(=N)NO)cc1)[n+]2C.[Br-]`, the CD50 in the experiment on Mus musculus [13] turned out to be 13 mg/kg; with Mus musculus [14] it was 0.8 mg/kg.
For the molecule `Br.CC/N=C(\NCC)N/N=C/c1ccc(C[n+]2cn(C)c3ccccc32)cc1.[Br-]`, the CD50 amounted to 424 mg/kg in the experiment with Mus musculus [15] and 13 mg/kg with Mus musculus [16].
`Cc1ccc(S(=O)(=O)O)cc1.Cc1ccc(S(=O)(=O)[O-])cc1.Cc1ccn2cc(-c3ccc(/C=N/NC(=N)N)cc3)[n+](C)c2c1`: the IC50 in experiment [4] was 1 µg/mL. For the same molecule, the CD50 with Mus musculus [17] came to 1.6 mg/kg.
Turning to `C[n+]1ccc(COc2ccc(/C=N/NC(=N)N3CCCC3)cc2)cc1.Cc1ccc(S(=O)(=O)O)cc1.Cc1ccc(S(=O)(=O)[O-])cc1`, the CD50 in the experiment with Mus musculus [18] worked out at 0.8 mg/kg; in the experiment on Mus musculus [19] it was 424 mg/kg. The IC50 worked out at 13.6 µg/mL in [7] and 9.3 µg/mL in experiment [9].
In the case of `Br.C[n+]1cccc(COc2ccc(/C=N/NC(=N)N3CCCC3)cc2)c1.[Br-]`, the figures for the CD50 with Mus musculus [18] and with Mus musculus [19] were 0.8 mg/kg and 26 mg/kg, respectively. Besides, the IC50 was 0.8 µg/mL in experiment [7] and 0.3 µg/mL in experiment [9].
With `CCNC(=N)N/N=C/c1ccc(/C=C/c2n(C)cc[n+]2C)cc1.Cc1ccc(S(=O)(=O)O)cc1.Cc1ccc(S(=O)(=O)[O-])cc1`, the CD50 in the experiment with Mus musculus [20] stood at 0.11 mg/kg.
`Br.CCN(CC)C(=N)N/N=C/c1ccc(-c2cn3ccccc3[n+]2C)cc1.[Br-]`: the IC50 in experiment [21] was found to be 1 µg/mL; in experiment [4] it was 1.1 µg/mL. Besides, in the experiment on Mus musculus [22], the CD50 is 0.2 mg/kg.
With `Br.Cn1c[n+](Cc2ccc(/C=N/NC3=NCCCN3)cc2)c2ccccc21.[Br-]`, the CD50 in the experiment on Mus musculus [23] was 1.6 mg/kg; in the experiment with Mus musculus [24], 106 mg/kg.
For `Br.CCCSc1ccc2n(c1)cc(-c1ccc(/C=N/NC(=N)N3CCCC3)cc1)[n+]2C.[Br-]`, the figures for the CD50 in the experiment on Mus musculus [25] and in the experiment with Mus musculus [2] were 53 mg/kg and 0.1 mg/kg, respectively.
In the case of `C[n+]1c(-c2ccc(/C=N/NC(=N)N)cc2)cn2cc(Cl)ccc21.Cc1ccc(S(=O)(=O)O)cc1.Cc1ccc(S(=O)(=O)[O-])cc1`, the figures for the CD50 with Mus musculus [26] and in the experiment on Mus musculus [27] were 13 mg/kg and 1.6 mg/kg, respectively.
